According to ChEMBL document CHEMBL1130176, “Selective inhibitors of cyclic AMP-specific phosphodiesterase: heterocycle-condensed purines” (J Med Chem, 1997):

How the values were obtained:
Phosphodiesterase 3 = Phosphodiesterase 3 (Homo sapiens, UniProt Q14432+Q13370); test: Inhibitory activity against Phosphodiesterase 3 from heart.; type: protein assay
Procedure, shortened: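 PDE I (Ca2+/calmodulin-stimulated, cerebral cortex) and PDE III (cGMP-inhibited, heart) isolated by the Reeves method. IC50 fitted by nonlinear least squares. Final DMSO below 0.5%.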

Phosphodiesterase 4 = Phosphodiesterase 4 (Homo sapiens, UniProt P27815+Q08499+Q07343+Q08493); test: Inhibitory activity against Phosphodiesterase 4 from cerebral cortex.
Cavia porcellus [1] = organism: Cavia porcellus; test: Tested in vitro for tracheal relaxation; type: functional; details: Trachea
Procedure, shortened: (§1)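 Tracheal ring-chains from male Hartley guinea pigs (300–500 g), 37 °C Krebs–Henseleit pH 7.4, 95% O2–5% CO2, 0.5 g tension, isometric recording. After full relaxation with 1.0 μM isoprenaline and washout, spontaneous tone redeveloped. Cumulative compound concentrations then given, at least five spanning the EC50.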

Cavia porcellus [2] = organism: Cavia porcellus; test: Compound was tested in vitro for positive chronotropic action.; type: functional
Procedure, shortened: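 Isolated right atrium from male Hartley guinea pig (300–500 g) in Krebs–Henseleit, 95% O2–5% CO2, 25 °C, 0.5 g tension. Cumulative compound concentrations, at least five spanning the EC20. Beating rate recorded by cardiotachometer triggered by isometric contraction. Value is the concentration raising the unstimulated rate by 20% (EC20). DMSO below 0.5% final.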

Phosphodiesterase 1 = Phosphodiesterase 1 (Homo sapiens, UniProt P54750+Q01064+Q14123); test: Inhibitory activity against PDE1 from cerebral cortex; type: tissue-based
Procedure, shortened: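 PDE I (Ca2+/calmodulin-stimulated, cerebral cortex) and PDE III (cGMP-inhibited, heart) isolated by the Reeves method. […] IC50 fitted by nonlinear least squares. Final DMSO below 0.5%.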

Suncus murinus [3] = test: Emetic effect in shrews at 10 mg/kg peroral dose, 3 of 3 animals affected; type: functional; details: route oral
Suncus murinus [4] = test: (§2) Emetic effect in shrews at 30 mg/kg peroral dose, 0 of 3 animals affected; type: functional; details: route oral
Suncus murinus [5] = test: as §2; type: functional; details: route oral; remark: listed apart in the source
Suncus murinus [6] = test: Emetic effect in shrews at 100 mg/kg peroral dose, 0 of 3 animals affected; type: functional; details: route oral
Suncus murinus [7] = test: Emetic effect in shrews at 30 mg/kg peroral dose, 3 of 3 animals affected; type: functional; details: route oral
Cavia porcellus [8] = organism: Cavia porcellus; test: In vitro guinea pig tracheal relaxation; type: functional; details: Trachea; procedure, shortened: as §1
Cavia porcellus [9] = organism: Cavia porcellus; test: In vitro positive chronotropic effect; type: functional
Procedure, shortened: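 Isolated right atrium from male Hartley guinea pigs (300–500 g) in Krebs–Henseleit, 25 °C, 95% O2–5% CO2, 0.5 g tension. Cumulative compound concentrations; beating rate recorded by cardiotachometer triggered by isometric contraction. EC20 is the concentration raising unstimulated rate by 20%, from over five concentrations. DMSO below 0.5% final.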

Cavia porcellus [10] = organism: Cavia porcellus; test: Negative inotropic response to adenosine in guinea pig left atrium; type: functional; details: Cardiac atrium, read-out: pA2 (converted)

IC50 (Phosphodiesterase 3) [µM] | IC50 (Phosphodiesterase 4) [µM] | EC50 (Cavia porcellus [1]) [µM] | IC50 (Phosphodiesterase 1) [µM] | Compound | EC20 (Cavia porcellus [2]) [µM] | further results
> 100 | > 100 | 53 | > 100 | CCCN1C(=O)N2CCCCN=C2c2[nH]cnc21 | > 100 | 
> 100 | 4.7 | 2.1 | > 100 | CCCN1C(=O)N2CCCN=C2c2ncn(CCC)c21 | > 100 | 
> 100 | > 100 | 22 | > 100 | CCCN1C(=O)N2CCCN=C2c2[nH]cnc21 | > 100 | 
> 100 | > 100 | 31 | > 100 | CCCN1C(=O)N2CCN=C2c2[nH]cnc21 | > 100 | 
> 100 | > 100 | > 100 | > 100 | CCCn1c(=O)n2nnnc2c2[nH]cnc21 | > 100 | 
> 100 | 18 | 51 | > 100 | CCCn1cnc2c1c1nnnn1c(=O)n2CCC | > 100 | 
> 100 | 3.1 | 1.6 | > 100 | CCCn1c(=O)n2ccnc2c2[nH]cnc21 | 90 | 
> 100 | 1.4 | 0.5 | 40 | CCCn1cnc2c1n(CCC)c(=O)n1ccnc21 | 19 | Emesis (Suncus murinus [3]): 3
 |  | 7.4 | > 300 | Nc1cc(-c2ccncc2)c[nH]c1=O [INAMRINONE] | 62 | 

Further lines, the molecule ahead of its results:

Compound | IC50 (Phosphodiesterase 3) [µM] | IC50 (Phosphodiesterase 4) [µM] | EC50 (Cavia porcellus [1]) [µM] | IC50 (Phosphodiesterase 1) [µM] | EC20 (Cavia porcellus [2]) [µM] | further results
CCCN1C(=O)N2CCCCN=C2c2ncn(CCC)c21 | > 100 | 13 | 2.5 | > 100 | > 100 | 
CCCn1cnc2c1c1nccn1c(=O)n2CCC | > 100 | 1.9 | 0.7 | 14 | 84 | 
CCCN1C(=O)N2CCCN=C2c2c1ncn2CCC | > 100 | 49 | 8.2 | > 100 | > 100 | 
CCCN1C(=O)N2CCN=C2c2c1ncn2CCC | > 100 | 5.1 | 2.5 | > 100 | > 100 | 
CCCn1cnc2c1n(CCC)c(=O)n1nnnc21 | > 100 | 39 | 68 | > 100 | > 100 | 
CCCN1C(=O)N2CCN=C2c2ncn(CCC)c21 | > 100 | 1.6 | 1 | > 100 | > 100 | Emesis (Suncus murinus [4]): 0; Emesis (Suncus murinus [5]): 0; Emesis (Suncus murinus [6]): 0
CCCCn1c(=O)c2c(ncn2CC(C)=O)n(CCCC)c1=O [DENBUFYLLINE] |  |  |  |  |  | Emesis (Suncus murinus [7]): 3
CCCCOc1cc(CC2CNC(=O)N2)ccc1OC (stereo unspecified) [RO-201724] | > 300 |  |  | > 300 |  | EC50 (Cavia porcellus [8]): 0.12 µM; EC20 (Cavia porcellus [9]): > 100 µM
COc1ccc(C2CNC(=O)C2)cc1OC1CCCC1 (stereo unspecified) [ROLIPRAM] |  |  |  |  |  | Emesis (Suncus murinus [3]): 3
Cn1c(=O)c2nc[nH]c2n(C)c1=O.O [THEOPHYLLINE] |  |  |  | 356 |  | Kb (Cavia porcellus [10]): 29.5 µM; EC20 (Cavia porcellus [9]): 88 µM
